The text below walks through data of article PMC12676294 (ACS Omega, 2025).

This data set can be described thus: Potentiometric titration: protonation constants of the ligands. It is filed as physicochemical. The conditions noted are these: T = 25.0 °C; I = 0.1 M KNO3. The essentials: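 Ligand (about 1 mM, 16 mL) with 5–9 mM HClO4 titrated with carbonate-free NaOH (about 0.1 M) under argon with stirring, at 25.0 ± 0.1 °C in 0.1 M KNO3. Glass electrode calibrated as an H+ concentration probe by Gran's method; pKw fixed at 13.78. Points accepted at drift <0.5 mV/min, pH 2–12, 55–130 points per dataset. Stepwise constants were refined from the titration curves.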

Turning to `NC(=O)CN1CCNC(=O)c2cccc(n2)C(=O)NCCN(CC(N)=O)CC1` [Py2am, 2-[9-(Carbamoylmethyl)-2,13-dioxo-3,6,9,12,18-pentaazabicyclo[12.3.1]octadeca-1(17),14(18),15-trien-6-yl]acetamide], the “Stepwise protonation constant Log K, HL” value is listed as 5.1 (1).
